Published values gathered from unrelated publications.
Compare with care: the assays were run in different laboratories. pEC50, pIC50: −log10 of the molar value.
PDPK1: 3-phosphoinositide-dependent protein kinase 1 (PDPK1, Homo sapiens, UniProt O15530)
PRSS1: Serine protease 1 (PRSS1, Homo sapiens, UniProt P07477)

O=C(O)C(F)(F)C(F)(F)C(F)(F)C(F)(F)C(F)(F)C(F)(F)C(F)(F)F
pIC50 (Aldo-keto reductase family 1 member C1 (AKR1C1, Homo sapiens, UniProt Q04828); enzyme activity, inhibitor): ≤ 4.30

CNC(=O)c1ccc(-c2cnn3ccc(C(=O)N(C)c4ccc(Cl)c(C(=O)O)c4)cc23)cc1
pIC50 (PDPK1; enzyme activity, inhibitor): < 4.52

CCC(C(=O)Nc1cc(NC2CCNC2)ccc1C)n1cc(Br)cc2nc(SCc3ccc(F)cc3)nc1-2 (centres unmarked)
pIC50 (PRSS1; enzyme activity, inhibitor): < 4.00

CC[C@H](C)[C@H](NC(=O)[C@H](CO)NC(=O)CNC(=O)[C@@H](NC(=O)[C@@H](NC(=O)[C@@H](NC(=O)CN)[C@@H](C)O)C(C)C)[C@@H](C)O)C(=O)N[C@@H](CC(C)C)C(=O)N[C@H](C(=O)N1CCC[C@H]1C(=O)N[C@H](C(=O)N[C@@H](CC(=O)O)C(=O)N[C@@H](Cc1ccc(O)cc1)C(=O)NCC(=O)N[C@H]1CSSC[C@@H](C(=O)N[C@@H](CO)C(=O)N[C@H](C(=O)N[C@@H](C)C(=O)N[C@@H](CCSC)C(=O)N[C@@H](Cc2ccc(O)cc2)C(=O)NCC(=O)NCC(=O)N[C@H](C(=O)N[C@H](C(=O)N[C@@H](CC(=O)O)C(=O)N2CCC[C@H]2C(=O)N[C@H](C(=O)N[C@@H](CCCNC(=N)N)C(=O)N[C@@H](Cc2ccccc2)C(=O)N2CCC[C@H]2C(=O)N[C@@H](CC(N)=O)C(=O)N[C@@H](C)C(=O)N[C@@H](Cc2c[nH]c3ccccc23)C(=O)N[C@@H](CCCNC(=N)N)C(=O)N[C@@H](CCC(=O)O)C(=O)N[C@@H](CC(C)C)C(=O)O)[C@@H](C)CC)[C@@H](C)CC)C(C)C)C(C)C)NC(=O)[C@H](CC(C)C)NC(=O)[C@H](Cc2ccccc2)NC(=O)[C@@H]2CCCN2C(=O)[C@H](CC(N)=O)NC(=O)[C@H](Cc2ccccc2)NC1=O)[C@@H](C)CC)[C@@H](C)O
pIC50 (Chymotrypsinogen A (Bos taurus, UniProt P00766); enzyme activity, inhibitor, fluorescence): < 4.00

COC(=O)c1cc(N(C)C(=O)c2ccn3ncc(-c4ccc(C(=O)O)cc4)c3c2)ccc1Cl
pIC50 (PDPK1; enzyme activity, inhibitor): < 4.52

O=C(O)[C@H]1/C(=C/CO)O[C@@H]2CC(=O)N21
pIC50 (Carbapenem-hydrolyzing beta-lactamase KPC (KPC-2, Klebsiella pneumoniae, UniProt Q9F663); enzyme activity, inhibitor, absorbance; pH 7, with preincubation): 3.60

CCC(C(=O)Nc1cc(NC2CCOCC2)ccc1C)n1cc(Br)cc2nc(SCc3ccc(F)cc3)nc1-2 (centres unmarked)
pIC50 (PRSS1; enzyme activity, inhibitor): < 4.00

C=CCc1ccc(OC)cc1
pEC50 (OR8H1 (Homo sapiens, UniProt Q8NGG4); cAMP, agonist, luciferase): < 3.22
